ChEMBL document CHEMBL3525903 (Drug Metab Dispos, 2013)

Experiments:
OCTN1 (SLC22A4) = biological target: T1, OCTN1 (SLC22A4) (Homo sapiens, UniProt Q9H015); experiment: Inhibition of OCTN1 (unknown origin) expressed in HEK293 cells assessed as reduction of [3H]ergothioneine substrate uptake at 100 uM by liquid scintillation counting; format: cell-based; settings: HEK293 cells expressing OCTN1, probe [3H]ergothioneine
T1 sequence (Q9H015 whole entry): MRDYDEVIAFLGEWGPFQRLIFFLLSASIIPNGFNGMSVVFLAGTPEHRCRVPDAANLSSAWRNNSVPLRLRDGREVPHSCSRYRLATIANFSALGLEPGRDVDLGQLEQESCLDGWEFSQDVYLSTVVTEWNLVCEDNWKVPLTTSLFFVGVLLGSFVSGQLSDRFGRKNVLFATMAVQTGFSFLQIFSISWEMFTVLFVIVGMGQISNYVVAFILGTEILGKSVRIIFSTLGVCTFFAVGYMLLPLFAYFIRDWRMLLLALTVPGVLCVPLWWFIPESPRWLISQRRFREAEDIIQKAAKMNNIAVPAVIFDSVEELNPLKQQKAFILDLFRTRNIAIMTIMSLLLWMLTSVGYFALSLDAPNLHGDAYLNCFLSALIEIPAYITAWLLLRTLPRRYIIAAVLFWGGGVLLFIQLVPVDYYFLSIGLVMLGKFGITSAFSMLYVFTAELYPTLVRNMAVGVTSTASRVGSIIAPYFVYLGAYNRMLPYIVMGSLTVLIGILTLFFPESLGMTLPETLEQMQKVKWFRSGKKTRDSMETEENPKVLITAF
Summary of the method: (§1)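 HEK293 cells transiently transfected with OAT, OATP or OCT plasmid (FuGENE6; 24 h, then 24 h more with sodium butyrate), or stable OCTN1/OCTN2 lines; vector-transfected cells as control. Washed, preincubated 15–60 min at 37 °C in modified Krebs-Henseleit/25 mM HEPES buffer. Uptake of radiolabelled substrate, 100 µM inhibitor. Cells lysed in NaOH and counted by scintillation; counts normalised to medium radioactivity and Lowry protein; vector uptake subtracted.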

OCTN2 = biological target: T2, OCTN2 (Homo sapiens, UniProt O76082); experiment: Inhibition of OCTN2 (unknown origin) expressed in HEK293 cells assessed as reduction of [3H]carnitine substrate uptake at 100 uM by liquid scintillation counting; format: cell-based; settings: HEK293 cells expressing OCTN2, probe [3H]carnitine; summary of the method: as §1
T2 sequence (O76082 whole entry): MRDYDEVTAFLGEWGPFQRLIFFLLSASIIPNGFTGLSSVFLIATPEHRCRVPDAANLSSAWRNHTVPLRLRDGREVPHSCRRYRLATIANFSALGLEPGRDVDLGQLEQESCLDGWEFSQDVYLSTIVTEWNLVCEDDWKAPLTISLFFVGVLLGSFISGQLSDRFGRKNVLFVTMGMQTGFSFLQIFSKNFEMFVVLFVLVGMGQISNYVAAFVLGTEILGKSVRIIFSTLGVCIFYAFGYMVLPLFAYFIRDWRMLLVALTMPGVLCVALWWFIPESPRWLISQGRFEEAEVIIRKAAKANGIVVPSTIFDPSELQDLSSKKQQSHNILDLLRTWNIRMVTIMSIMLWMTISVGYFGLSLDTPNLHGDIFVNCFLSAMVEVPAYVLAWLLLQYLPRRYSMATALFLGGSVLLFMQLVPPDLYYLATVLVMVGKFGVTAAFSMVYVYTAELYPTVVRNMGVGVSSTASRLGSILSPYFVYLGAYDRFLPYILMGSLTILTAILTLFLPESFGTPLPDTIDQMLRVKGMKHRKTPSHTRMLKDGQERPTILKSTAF

P-glycoprotein [1] = experiment: Permeability assessed as human P-glycoprotein-mediated transport across apical to basolateral side expressed in pig LLC-PK1 cells at 2 uM by liquid scintillation counting; format: ADME, cell-based
P-glycoprotein [2] = experiment: Permeability assessed as human P-glycoprotein-mediated transport across apical to basolateral side expressed in pig LLC-PK1 cells at 500 uM by liquid scintillation counting; format: ADME, cell-based
P-glycoprotein [3] = experiment: Permeability assessed as human P-glycoprotein-mediated transport across basolateral to apical side expressed in pig LLC-PK1 cells at 2 uM by liquid scintillation counting; format: ADME, cell-based
P-glycoprotein [4] = experiment: Permeability assessed as human P-glycoprotein-mediated active membrane transport by measuring apical to basolateral side expressed in pig LLC-PK1 cells by Transwell experiment/liquid scintillation counting; format: ADME, cell-based; settings: read-out: permeability
P-glycoprotein [5] = experiment: Permeability assessed as human P-glycoprotein-mediated transport of apical to basolateral side in pig LLC-PK1 cells by measuring nontransporter-related passive membrane permeability by Transwell experiment/liquid scintillation counting; format: ADME, cell-based; settings: read-out: permeability
[6] = biological target: T3, Solute carrier organic anion transporter family member 1B1 (Homo sapiens, UniProt Q9Y6L6); experiment: Inhibition of OATP1B1 (unknown origin) expressed in HEK293 cells assessed as reduction of [3H]E217betaG substrate uptake at 100 uM by liquid scintillation counting; format: ADME, cell-based; settings: hek293, 100 µM; summary of the method: as §1
T3 sequence (Q9Y6L6 whole entry): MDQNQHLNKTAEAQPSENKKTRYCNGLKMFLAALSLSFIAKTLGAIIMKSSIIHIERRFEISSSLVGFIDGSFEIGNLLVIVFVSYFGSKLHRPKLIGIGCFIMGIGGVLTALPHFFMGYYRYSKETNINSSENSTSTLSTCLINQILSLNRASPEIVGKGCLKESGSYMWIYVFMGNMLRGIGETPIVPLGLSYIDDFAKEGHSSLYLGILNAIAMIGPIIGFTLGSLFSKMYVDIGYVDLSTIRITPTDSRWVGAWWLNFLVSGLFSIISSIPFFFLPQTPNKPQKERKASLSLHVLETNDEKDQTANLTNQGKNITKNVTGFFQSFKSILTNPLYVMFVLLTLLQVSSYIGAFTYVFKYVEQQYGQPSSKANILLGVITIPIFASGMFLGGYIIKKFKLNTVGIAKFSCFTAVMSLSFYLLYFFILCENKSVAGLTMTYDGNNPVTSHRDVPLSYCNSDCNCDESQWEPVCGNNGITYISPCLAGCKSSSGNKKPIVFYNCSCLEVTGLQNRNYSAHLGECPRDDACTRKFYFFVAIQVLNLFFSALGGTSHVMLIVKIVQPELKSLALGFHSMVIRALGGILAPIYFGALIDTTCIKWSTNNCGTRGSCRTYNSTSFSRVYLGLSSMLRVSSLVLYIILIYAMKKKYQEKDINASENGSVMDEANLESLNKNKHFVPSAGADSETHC

CC#CCn1c(N2CCC[C@@H](N)C2)nc2c1c(=O)n(Cc1nc(C)c3ccccc3n1)c(=O)n2C [LINAGLIPTIN]
inhibition at 100 µM (OCTN1 (SLC22A4)): 19.4%
inhibition at 100 µM (OCTN2): 15.5%
Papp A→B at 2 µM (P-glycoprotein [1]): 4.21 ×10⁻⁶ cm/s
Papp A→B at 500 µM (P-glycoprotein [2]): 26.7 ×10⁻⁶ cm/s
Papp B→A at 2 µM (P-glycoprotein [3]): 39.4 ×10⁻⁶ cm/s
Papp A→B (P-glycoprotein [4]): 25.1 ×10⁻⁶ cm/s
Papp A→B (P-glycoprotein [5]): 27.3 ×10⁻⁶ cm/s
inhibition (INH) [6]: 35.5%
